Laboratory results: ChEMBL document CHEMBL1140548, “Synthesis, antibacterial activity, and quantitative structure-activity relationships of new (Z)-2-(nitroimidazolylmethylene)-3(2H)-benzofuranone derivatives” (2007)
Values after ≈ are worked out from the molar mass of the structure shown.

Columns and labels:
Type in all cases: functional
[1] = tested on: Staphylococcus epidermidis; assay: Antimicrobial activity against Staphylococcus epidermidis ATCC 12228
Summary of the method: (§1)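 Agar-dilution assay run in vitro on a panel of Gram-positive and Gram-negative bacteria, with amoxicillin as the reference drug. The MIC was taken as the minimal inhibitory concentration.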

[2] = tested on: Staphylococcus aureus; assay: Antimicrobial activity against methicillin-resistant Staphylococcus aureus isolate
Summary of the method: (§2)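 In vitro conventional agar-dilution assay against a panel of Gram-positive and Gram-negative bacteria. Read-out is the minimal inhibitory concentration (MIC), with amoxicillin as the reference drug.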

[3] = tested on: Staphylococcus aureus; assay: Antimicrobial activity against Staphylococcus aureus ATCC 6538p; summary of the method: as §1
[4] = tested on: Klebsiella pneumoniae; assay: Antimicrobial activity against Klebsiella pneumoniae ATCC 10031; summary of the method: as §1
[5] = tested on: Bacillus subtilis; assay: Antimicrobial activity against Bacillus subtilis ATCC 6633; summary of the method: as §1
[6] = tested on: Staphylococcus aureus; assay: Antimicrobial activity against methicillin-resistant Staphylococcus aureus isolate in presence of 0.1% butylated hydroxytoluene; summary of the method: as §2
[7] = tested on: Bacillus subtilis; assay: Antimicrobial activity against Bacillus subtilis ATCC 6633 in presence of 0.1% butylated hydroxytoluene
[8] = tested on: Staphylococcus aureus; assay: Antimicrobial activity against Staphylococcus aureus ATCC 6538p in presence of 0.1% butylated hydroxytoluene; summary of the method: as §2
[9] = tested on: Klebsiella pneumoniae; assay: Antimicrobial activity against Klebsiella pneumoniae ATCC 10031 in presence of 0.1% butylated hydroxytoluene
[10] = tested on: Staphylococcus epidermidis; assay: Antimicrobial activity against Staphylococcus epidermidis ATCC 12228 in presence of 0.1% butylated hydroxytoluene

Compound	MIC [1]	MIC [2]	MIC [3]	MIC [4]	MIC [5]	MIC [6]	MIC [7]	MIC [8]	MIC [9]	MIC [10]
Cc1cccc2c1O/C(=C\c1ncc([N+](=O)[O-])n1C)C2=O	1.56 µg/mL (≈ 5.47 µM)	3.12 µg/mL (≈ 11 µM)	3.12 µg/mL (≈ 11 µM)	0.39 µg/mL (≈ 1.37 µM)	1.56 µg/mL (≈ 5.47 µM)	–	–	–	–	–
COc1cccc2c1O/C(=C\c1ncc([N+](=O)[O-])n1C)C2=O	0.78 µg/mL (≈ 2.59 µM)	0.78 µg/mL (≈ 2.59 µM)	0.78 µg/mL (≈ 2.59 µM)	0.78 µg/mL (≈ 2.59 µM)	0.78 µg/mL (≈ 2.59 µM)	–	–	–	–	–
Cn1c([N+](=O)[O-])cnc1/C=C1\Oc2ccc(Cl)cc2C1=O	3.12 µg/mL (≈ 10.2 µM)	3.12 µg/mL (≈ 10.2 µM)	3.12 µg/mL (≈ 10.2 µM)	0.78 µg/mL (≈ 2.55 µM)	1.56 µg/mL (≈ 5.1 µM)	–	–	–	–	–
Cn1c([N+](=O)[O-])cnc1/C=C1\Oc2ccc(Br)cc2C1=O	> 100 µg/mL	> 100 µg/mL	> 100 µg/mL	3.12 µg/mL (≈ 8.93 µM)	> 100 µg/mL	–	–	–	–	–
Cc1ccc2c(c1)C(=O)/C(=C/c1ncc([N+](=O)[O-])n1C)O2	3.12 µg/mL (≈ 11 µM)	3.12 µg/mL (≈ 11 µM)	3.12 µg/mL (≈ 11 µM)	0.39 µg/mL (≈ 1.37 µM)	1.56 µg/mL (≈ 5.47 µM)	–	–	–	–	–
Cn1c([N+](=O)[O-])cnc1/C=C1\Oc2cc(Cl)ccc2C1=O	> 100 µg/mL	> 100 µg/mL	> 100 µg/mL	0.78 µg/mL (≈ 2.55 µM)	1.56 µg/mL (≈ 5.1 µM)	–	–	–	–	–
Cc1ccc2c(c1)O/C(=C\c1ncc([N+](=O)[O-])n1C)C2=O	1.56 µg/mL (≈ 5.47 µM)	1.56 µg/mL (≈ 5.47 µM)	3.12 µg/mL (≈ 11 µM)	0.39 µg/mL (≈ 1.37 µM)	0.78 µg/mL (≈ 2.73 µM)	–	–	–	–	–
Cn1c([N+](=O)[O-])cnc1/C=C1\Oc2ccc([N+](=O)[O-])cc2C1=O	6.25 µg/mL (≈ 19.8 µM)	12.5 µg/mL (≈ 39.5 µM)	12.5 µg/mL (≈ 39.5 µM)	6.25 µg/mL (≈ 19.8 µM)	12.5 µg/mL (≈ 39.5 µM)	–	–	–	–	–
COc1cccc2c1O/C(=C\c1c([N+](=O)[O-])ncn1C)C2=O	> 100 µg/mL	> 100 µg/mL	> 100 µg/mL	> 100 µg/mL	> 100 µg/mL	–	–	–	–	–
Cn1cnc([N+](=O)[O-])c1/C=C1\Oc2ccc([N+](=O)[O-])cc2C1=O	> 100 µg/mL	> 100 µg/mL	> 100 µg/mL	> 100 µg/mL	> 100 µg/mL	–	–	–	–	–
Cn1c([N+](=O)[O-])cnc1/C=C1\Oc2ccccc2C1=O	3.12 µg/mL (≈ 11.5 µM)	6.25 µg/mL (≈ 23 µM)	3.12 µg/mL (≈ 11.5 µM)	0.39 µg/mL (≈ 1.44 µM)	0.78 µg/mL (≈ 2.88 µM)	–	–	–	–	–
Cn1c([N+](=O)[O-])cnc1/C=C1\Oc2cc(O)cc(O)c2C1=O	–	–	–	–	–	> 100 µg/mL	50 µg/mL	> 100 µg/mL	> 100 µg/mL	50 µg/mL
Cn1cnc([N+](=O)[O-])c1/C=C1\Oc2cc(Cl)ccc2C1=O	> 100 µg/mL	> 100 µg/mL	> 100 µg/mL	> 100 µg/mL	> 100 µg/mL	–	–	–	–	–
COc1ccc2c(c1)O/C(=C\c1c([N+](=O)[O-])ncn1C)C2=O	> 100 µg/mL	> 100 µg/mL	> 100 µg/mL	> 100 µg/mL	> 100 µg/mL	–	–	–	–	–
Cn1cnc([N+](=O)[O-])c1/C=C1\Oc2c(Cl)cccc2C1=O	> 100 µg/mL	> 100 µg/mL	> 100 µg/mL	> 100 µg/mL	> 100 µg/mL	–	–	–	–	–
Cn1cnc([N+](=O)[O-])c1/C=C1\Oc2ccccc2C1=O	> 100 µg/mL	> 100 µg/mL	> 100 µg/mL	> 100 µg/mL	> 100 µg/mL	–	–	–	–	–

Compound	MIC [1]	MIC [2]	MIC [3]	MIC [4]	MIC [5]	MIC [6]	MIC [7]	MIC [8]	MIC [9]	MIC [10]
Cc1cccc2c1O/C(=C\c1c([N+](=O)[O-])ncn1C)C2=O	> 100 µg/mL	> 100 µg/mL	> 100 µg/mL	> 100 µg/mL	> 100 µg/mL	–	–	–	–	–
COc1ccc2c(c1)O/C(=C\c1ncc([N+](=O)[O-])n1C)C2=O	1.56 µg/mL (≈ 5.18 µM)	1.56 µg/mL (≈ 5.18 µM)	1.56 µg/mL (≈ 5.18 µM)	0.39 µg/mL (≈ 1.29 µM)	0.78 µg/mL (≈ 2.59 µM)	–	–	–	–	–
Cn1c([N+](=O)[O-])cnc1/C=C1\Oc2c(Cl)cccc2C1=O	3.12 µg/mL (≈ 10.2 µM)	3.12 µg/mL (≈ 10.2 µM)	3.12 µg/mL (≈ 10.2 µM)	1.56 µg/mL (≈ 5.1 µM)	3.12 µg/mL (≈ 10.2 µM)	–	–	–	–	–
Cc1ccc2c(c1)C(=O)/C(=C/c1c([N+](=O)[O-])ncn1C)O2	> 100 µg/mL	> 100 µg/mL	> 100 µg/mL	> 100 µg/mL	> 100 µg/mL	–	–	–	–	–
Cn1cnc([N+](=O)[O-])c1/C=C1\Oc2ccc(Br)cc2C1=O	> 100 µg/mL	> 100 µg/mL	> 100 µg/mL	> 100 µg/mL	> 100 µg/mL	–	–	–	–	–
COc1ccc2c(c1)C(=O)/C(=C/c1ncc([N+](=O)[O-])n1C)O2	3.12 µg/mL (≈ 10.4 µM)	3.12 µg/mL (≈ 10.4 µM)	3.12 µg/mL (≈ 10.4 µM)	0.39 µg/mL (≈ 1.29 µM)	0.78 µg/mL (≈ 2.59 µM)	–	–	–	–	–
Cn1c([N+](=O)[O-])cnc1/C=C1\Oc2ccc(I)cc2C1=O	> 100 µg/mL	> 100 µg/mL	> 100 µg/mL	50 µg/mL (≈ 126 µM)	> 100 µg/mL	–	–	–	–	–
COc1ccc2c(c1)C(=O)/C(=C/c1c([N+](=O)[O-])ncn1C)O2	> 100 µg/mL	> 100 µg/mL	> 100 µg/mL	6.25 µg/mL (≈ 20.7 µM)	> 100 µg/mL	–	–	–	–	–
Cn1c([N+](=O)[O-])cnc1/C=C1\Cc2ccccc2C1=O	> 100 µg/mL	> 100 µg/mL	> 100 µg/mL	0.2 µg/mL (≈ 0.743 µM)	> 100 µg/mL	–	–	–	–	–
Cn1c([N+](=O)[O-])cnc1C=C1C(=O)c2ccccc2C1=O	50 µg/mL (≈ 177 µM)	100 µg/mL (≈ 353 µM)	100 µg/mL (≈ 353 µM)	> 100 µg/mL	50 µg/mL (≈ 177 µM)	–	–	–	–	–
Cc1ccc2c(c1)O/C(=C\c1c([N+](=O)[O-])ncn1C)C2=O	> 100 µg/mL	> 100 µg/mL	> 100 µg/mL	> 100 µg/mL	> 100 µg/mL	–	–	–	–	–
Cn1cnc([N+](=O)[O-])c1/C=C1\Oc2ccc(I)cc2C1=O	> 100 µg/mL	> 100 µg/mL	> 100 µg/mL	> 100 µg/mL	> 100 µg/mL	–	–	–	–	–
COc1ccc2c(c1OC)O/C(=C\c1ncc([N+](=O)[O-])n1C)C2=O	0.39 µg/mL (≈ 1.18 µM)	0.78 µg/mL (≈ 2.35 µM)	0.78 µg/mL (≈ 2.35 µM)	0.2 µg/mL (≈ 0.604 µM)	0.39 µg/mL (≈ 1.18 µM)	–	–	–	–	–
Cn1c([N+](=O)[O-])cnc1/C=C1\Oc2cc(O)ccc2C1=O	–	–	–	–	–	12.5 µg/mL	6.25 µg/mL	12.5 µg/mL	3.12 µg/mL	6.25 µg/mL
Cn1cnc([N+](=O)[O-])c1/C=C1\Oc2ccc(Cl)cc2C1=O	> 100 µg/mL	> 100 µg/mL	> 100 µg/mL	> 100 µg/mL	> 100 µg/mL	–	–	–	–	–
CC1(C)S[C@@H]2[C@H](NC(=O)[C@H](N)c3ccc(O)cc3)C(=O)N2[C@H]1C(=O)O [AMOXICILLIN]	0.195 µg/mL (≈ 0.534 µM)	12.5 µg/mL (≈ 34.2 µM)	0.195 µg/mL (≈ 0.534 µM)	> 100 µg/mL	12.5 µg/mL (≈ 34.2 µM)	–	–	–	–	–
